# Compounds with a hit are over-represented: about 2.2% of the library has one in this group of screens.
# DDE Tn7 FP inh = DD(E)-Tn7 binding inhibition, primary FP screen; inhibition, % at 8.3 µM; AID 720508; actives 0.13% (n = 370,000); P02675; FP displacement of FITC-Tn7 peptide from fibrin DD(E); 0% = median of compound wells per plate;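 active means inhibition above the mean of compounds falling within the control limits plus 3 SD of them, cut at about 14% in these data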
#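 Assay system: Fibrin-DD(E) protein isolated from polymerized human fibrin clots; read-out basis: percent inhibition; medium: Tris/NaCl/CaCl2 buffer, pH 7.8; signal: FP measurement; incubation: 10 min plus 3 h, room temperature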
# proKLK7 act = activates the human kallikrein-7 zymogen. actives 0.9% (n = 370,000). activation, % at 7 µM. P49862. purified proKLK7, EDANS-DABCYL substrate fluorescence; 100% is mature enzyme control, 0% vehicle;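 active means activation above the mean of all tested compounds plus 3 SD, computed per campaign excluding outliers beyond control limits, cut at about 13% in these data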
# SKN-1 block = blocks SKN-1 activity in C. elegans; C. elegans VP596 Pgst-4::GFP/RFP ratio, acrylamide-induced, 24 h; inhibition, % at 21.8 µM; actives 0.49% (n = 360,000); AID 624304;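 active means interference check ratio from 0.5 to 1.5 plus GFP to RFP signal ratio inhibition reaching or exceeding a fixed threshold, cut at about 30% in these data, passing the limit was not always enough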
# DDE Tn6 FP inh = disrupts Tn6 cyclic peptide binding to fibrin D-Dimer-E complex. inhibition, % at 8.3 µM. Fibrin DD(E) TRITC-Tn6 fluorescence polarization displacement. actives 0.21% (n = 370,000). P02675. AID 720509;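 active means inhibition above a per-campaign cutoff: mean of compounds within control limits plus 3 SD, cut at about 15% in these data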
# Neddyl block = blocks human cullin neddylation | calls only at 25 µM | TR-FRET cullin neddylation, biochemical | P61081+Q13564 | actives 0.58% (n = 360,000); in the data active means inhibition above about 36%
# MT1-MMP act inh = inhibitors of human MT1-MMP activation; HT1080 RFP-PRO-GFP cells, GFP/RFP ratio fluorescence, overnight; percent of plate control window, DMSO zero; GFP/RFP ratio change, % at 20 µM; actives 0.061% (n = 360,000);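 active means GFP/RFP ratio change of at least 30% with cell ATP level not reduced by more than half and red fluorescence within 50% of control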
#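 Assay system – RFP-PRO-GFP reporter HT1080 cells · Compound dosing – single dose of 20 µM compound, 1% DMSO final · Incubation – overnight compound exposure at 37 °C · Measure – GFP/RFP fluorescence ratio · Benchmarks – DMSO wells and RFP-L50D-GFP cells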
# Numbers stand for hits; - = inactive; . = not tested or not shown; + = active, no number.
SMILES,DDE Tn7 FP inh,proKLK7 act,SKN-1 block,DDE Tn6 FP inh,Neddyl block,MT1-MMP act inh
O=C(Nc1nccs1)c1ccc2ccccc2c1,-,-,43.7,-,-,-
CCCOc1ccc(N2C(=O)CC(N3CCN(C(=O)c4ccco4)CC3)C2=O)cc1 (stereo unspecified),-,-,-,17,-,-
O=C(c1cc(COc2cccc3cnccc23)on1)N1CCCC(CCCO)C1 (stereo unspecified),-,-,-,-,+,-
COc1ccccc1CCC(=O)Nc1ccc2c(c1)c(=O)n(C)n2-c1cccs1,-,-,-,-,-,-
C=CCN1C2CCCC1CC(NC(=O)Nc1cccc(C(C)=O)c1)C2 (stereo unspecified),-,-,-,-,-,-
N#C/C(=C\c1cccc([N+](=O)[O-])c1)C(=O)NCc1cccnc1,-,-,-,-,-,-
O=C(O)c1cc2ccccc2c(N=Nc2cccnc2)c1O,.,.,39,.,-,-
Cc1ccccc1OCC(O)Cn1c(=N)n(Cc2ccccc2)c2ccccc21 (stereo unspecified),-,-,-,-,-,-
Cc1ccc(/C(N)=N/OC(=O)CSc2ccccc2)cc1,-,-,-,-,-,-
CCC(C)(C)C(=O)Nc1ncc(S(=O)(=O)c2ccc([N+](=O)[O-])cc2)s1,-,-,36.2,-,-,-
Cc1cc(OCCCCN2C(=O)NC(C)(C)C2=O)cc(C)c1Cl,-,-,39.3,-,-,-
CCCCn1cnc2sc(-c3ccccc3)cc2c1=O,-,-,-,-,-,-
O=C1CSc2ccc(C(=O)Nc3cccc(S(=O)(=O)Nc4ccc(Br)cc4)c3)cc2N1,-,-,-,+,-,-
CCN(C(=O)CN1C(=O)S/C(=C\c2cccc(Cl)c2)C1=O)C1CCS(=O)(=O)C1 (stereo unspecified),-,-,37.4,-,-,-
COc1ccc(-c2csc(Nc3ccccc3)n2)cc1,-,-,35.5,-,-,-
O=c1c(-c2ccccc2)c(O)c2cccc3c2n1CCC3,-,-,-,-,+,-
O=C(O)c1ccc(NCc2nc3ccccc3n2Cc2ccccc2)cc1,-,-,-,-,-,-
CCc1n[nH]c(=S)n1N=C1CCC(C)CC1 (stereo unspecified),-,-,-,-,-,-
COc1cc2ccccc2cc1C(=O)Nc1nccs1,-,-,57.6,-,-,-
CCc1noc(C)c1C(=O)N(C)CC(=O)Nc1ccc(Cl)c(Cl)c1,-,-,-,-,-,-
CCOc1ccc(N=Nc2c(=O)[nH]n3c(C)cc(C)nc23)cc1,-,-,45.0,-,-,-
c1ccc(-c2cc3ccccc3cn2)cc1,-,-,-,-,-,-
Cc1cc2cc(CNC(=O)CCC(=O)O)ccc2n1C,-,-,38.5,-,-,-
COc1ccc(-c2cc(-c3ccccc3)n[nH]2)c(O)c1,-,-,35,-,-,-
NC(=O)c1ccc(-n2nc(C(F)(F)F)c3c2CCCC3)cc1,-,-,-,-,-,-
SMILES,DDE Tn7 FP inh,proKLK7 act,SKN-1 block,DDE Tn6 FP inh,Neddyl block,MT1-MMP act inh
Nc1ccc(N2CCN(CCCCN3C(=O)C4CCCN4C3=O)CC2)cc1 (stereo unspecified),-,-,-,50.4,-,-
C=CC(=O)Nc1cccc(Oc2ccnc3[nH]ccc23)c1,.,.,-,.,+,-
CCCn1c(SCC(=O)c2ccc3c(c2)OCCO3)n[nH]c1=O,-,-,43.4,-,-,-
Cc1cc(C)c(NC(=O)CNC(=O)COC(=O)C2CCN(c3ccc(C(F)(F)F)cn3)CC2)c(C)c1,-,-,-,-,-,-
O=C(NCc1ccc(Cl)cc1)C1CCN(c2nnc(N3CCCC3=O)s2)CC1,-,-,37,-,-,-
COc1ccc2c(CCNC(N)=S)c[nH]c2c1,-,-,-,-,-,-
CCOC(=O)C(C)On1c(-c2ccc(Cl)cc2)nc2ccc([N+](=O)[O-])cc21 (stereo unspecified),-,-,41.2,-,-,-
COc1ccc(Cl)cc1C(=O)Nc1ccccc1N1CCCCC1,-,-,35,-,-,-
CC1(C)NC(=O)N(CCCCOc2ccc(Cl)cc2)C1=O,-,-,-,-,-,-
COc1ccccc1CN(C)C(=O)c1ccc2c(c1)NC(=O)CS2,-,-,-,-,-,-
Cc1nn(-c2ccccc2)c(Cl)c1/C=C/C(=O)c1ccccc1,.,.,31.5,.,-,-
COc1ccc(-c2nc3ccc(C(=O)NCC(OC)OC)cc3nc2-c2ccc(OC)cc2)cc1,-,-,-,-,-,-
Nc1ccc(N=Nc2ccccc2)cc1[N+](=O)[O-],-,-,56.6,-,-,-
O=C(Nc1ccc(Cl)c(C(F)(F)F)c1)c1ccncc1,-,-,-,-,-,-
O=C1CCC(C(=O)OCC(=O)N2N=C3/C(=C\c4ccccc4)CCCC3C2c2ccccc2)N1 (stereo unspecified),-,-,37.2,-,-,-
COc1ccc(Nc2cc(C(=O)NCCCN3CCN(C)CC3)c3ccccc3n2)c(OC)c1,-,-,-,-,-,-
O=C(Nc1nccs1)c1ccc(-c2ccc(F)cc2)o1,-,-,52,-,-,-
COCc1cc(C)nc(SCC(=O)Nc2ccc(C)c(C)c2)c1C#N,-,-,45,-,-,-
O=C(C1=C(O)C(=O)N(CC2CCCO2)C1c1ccccc1F)c1ccco1 (stereo unspecified),-,-,-,-,-,-
Fc1ccc2cc(-c3ccccc3)ncc2c1,-,-,40,-,-,-
Clc1ccccc1/C=C/c1ccnc2ccccc12,-,-,35.3,-,-,-
CCn1c(CSc2nnc(-c3ccncc3)n2C)nc2cc(C(=O)O)ccc21,-,-,40.6,-,-,-
CN(C)CC(O)c1ccc(C=Cc2ccc(Cl)cc2)cc1 (stereo unspecified),-,-,52.5,-,-,-
COc1ccc(S(=O)(=O)NCC(=O)N(CC2CCCO2)C(C(=O)NC2CCCC2)C(C)C)cc1 (stereo unspecified),-,-,-,-,-,-
COc1cc2c(cc1OC)-c1cc(Nc3ccccc3)nc(=O)n1CC2,-,-,-,-,-,-
SMILES,DDE Tn7 FP inh,proKLK7 act,SKN-1 block,DDE Tn6 FP inh,Neddyl block,MT1-MMP act inh
COc1ccc(N(C(=O)c2ccncc2)S(=O)(=O)c2ccc3c4c(cccc24)C(=O)N3C)cc1,-,-,-,-,-,-
COc1cccc2cc(C(=O)N3CCc4ccccc43)c(=O)oc12,-,-,-,-,-,-
COc1cc(C2C(C(=O)c3ccc(C)o3)=C(O)C(=O)N2Cc2ccccc2)ccc1O (stereo unspecified),-,-,-,-,-,-
Cc1cc(C(=O)COc2ccc([N+](=O)[O-])cc2)c(C)n1C1CC1,-,-,-,-,-,-
O=c1c2cc(-c3ccccc3)sc2ncn1/N=C/c1ccco1,-,-,44,-,-,-
Cc1ccc(C2C(C#N)=C(N)Oc3cc(N)ccc32)cc1 (stereo unspecified),-,-,-,-,-,-
Cc1ccc(Nc2nc(N)c3ccccc3n2)cc1Cl,-,-,-,-,.,-
